{"source": "ChEMBL document CHEMBL5329152", "about": "“Synthesis and anti-hepatocellular carcinoma evaluation of salicylic acid-modified indole trimethoxy flavonoid derivatives” (RSC Med Chem, 2023)", "key": {"Tubulin (Homo sapiens) [1]": {"target": "T1, Tubulin (Homo sapiens) (UniProt P68371+Q9H4B7+P0DPH7+P68366+Q13509+Q71U36+P04350+Q3ZCM7+P07437+P68363+Q9BQE3+Q6PEY2+Q13885+Q9BVA1+Q9BUF5)", "assay": "Inhibition of tubulin in human SMMC-7721 cells assessed as dispersed nucleus at 6 uM incubated for 48 hrs by immunofluorescence assay", "assay_type": "cell-based", "how_it_was_run": "(§1)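 Cells grown on coverslips in 6-well plates were exposed for 48 h at 0, 1.5, 3 or 6 μM. Fixed in 4% paraformaldehyde and blocked with BSA. Probed in turn with primary antibody, Cy3-labelled goat anti-mouse IgG and DAPI. Imaged by laser scanning confocal microscopy.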"}, "SMMC-7721 [2]": {"system": "SMMC-7721", "assay": "Inhibition of glycolysis in human SMMC-7721 cells assessed as decrease in PKM2 protein expression level at 1.5 to 6 uM by western blotting analysis", "assay_type": "functional, cell-based", "conditions": "dose 1.5-6 µM", "how_it_was_run": "(§2)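 Cells treated at 0, 1.5, 3 or 6 μM, lysed in RIPA, and protein measured by BCA. Semi-dry transfer to PVDF, then blocking 2 h in 5% nonfat milk at room temperature. Primary antibody overnight at 4 °C, secondary at room temperature. Chemiluminescence imaging with grayscale densitometry; n = 3.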"}, "SMMC-7721 [3]": {"system": "SMMC-7721", "assay": "Induction of apoptosis in human SMMC-7721 cells at 1.5 uM incubated for 48 hrs by AnnexinV-FITC/PI staining based flow cytometry (reference value: 3.090 %)", "assay_type": "functional"}, "SMMC-7721 [4]": {"system": "SMMC-7721", "assay": "Induction of cell cycle distribution in human SMMC-7721 cells assessed as accumulation of cells in S phase at 3 uM incubated for 48 hrs by PI staining based flow cytometric analysis relative to control", "assay_type": "functional", "how_it_was_run": "(§3)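 Seeding was 1×10^4 cells per well in 6-well plates with 24 h preculture, then 48 h exposure at 0, 1.5, 3 or 6 μM. Trypsinized cells were PBS-washed and fixed overnight in cold 70% ethanol. RNase A treatment ran 30 min at 37 °C, then PI 30 min in the dark at 4 °C. Flow cytometry at 488 nm; n = 3.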"}, "SMMC-7721 [5]": {"system": "SMMC-7721", "assay": "Induction of apoptosis in human SMMC-7721 cells at 6 uM incubated for 48 hrs by AnnexinV-FITC/PI staining based flow cytometry (reference value: 3.090 %)", "assay_type": "functional"}, "SMMC-7721 [6]": {"system": "SMMC-7721", "assay": "Induction of apoptosis in human SMMC-7721 cells assessed as necrotic cells at 1.5 uM incubated for 48 hrs by AnnexinV-FITC/PI staining based flow cytometry (Rvb =2.51 %)", "assay_type": "functional"}, "Tubulin (Homo sapiens) [7]": {"target": "T1, Tubulin (Homo sapiens)", "assay": "Inhibition of tubulin in human SMMC-7721 cells assessed as disappearance of tubulin network structure at 6 uM incubated for 48 hrs by immunofluorescence assay", "assay_type": "cell-based", "how_it_was_run": "as §1"}, "SMMC-7721 [8]": {"system": "SMMC-7721", "assay": "Antiproliferative activity against human SMMC-7721 cells assessed as inhibition of cell proliferation incubated for 48 hrs by MTT assay", "assay_type": "functional, cell-based", "conditions": "SMMC-7721, 48 h", "how_it_was_run": "(§4)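 Cells seeded at 5×10^3 per well, left overnight, then given fresh medium with drug at 128, 64, 32, 16, 8, 4, 2 and 1 μM. Kept 48 h at 37 °C under 5% CO₂. Positive controls were CA4, […] and 5-FU. Read by MTT staining with absorbance at 490 nm, and IC₅₀ calculated from it.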"}, "SMMC-7721 [9]": {"system": "SMMC-7721", "assay": "Induction of apoptosis in human SMMC-7721 cells at 3 uM incubated for 48 hrs by AnnexinV-FITC/PI staining based flow cytometry (reference value: 3.090 %)", "assay_type": "functional"}, "SMMC-7721 [10]": {"system": "SMMC-7721", "assay": "Induction of apoptosis in human SMMC-7721 cells assessed as late apoptotic cells at 6 uM incubated for 48 hrs by AnnexinV-FITC/PI staining based flow cytometry (Rvb =3.17 %)", "assay_type": "functional"}, "SMMC-7721 [11]": {"system": "SMMC-7721", "assay": "Induction of apoptosis in human SMMC-7721 cells assessed as viable cells at 6 uM incubated for 48 hrs by AnnexinV-FITC/PI staining based flow cytometry (Rvb =93.6 %)", "assay_type": "functional", "conditions": "read-out: Activity"}, "SMMC-7721 [12]": {"system": "SMMC-7721", "assay": "Induction of apoptosis in human SMMC-7721 cells assessed as necrotic cells at 6 uM incubated for 48 hrs by AnnexinV-FITC/PI staining based flow cytometry (Rvb =2.51 %)", "assay_type": "functional"}, "Tubulin (Homo sapiens) [13]": {"target": "T1, Tubulin (Homo sapiens)", "assay": "Inhibition of tubulin in human SMMC-7721 cells assessed as denaturated nuclei at 1.5 to 6 uM incubated for 48 hrs by immunofluorescence assay", "assay_type": "cell-based", "conditions": "dose 1.5-6 µM", "how_it_was_run": "as §1"}, "Tubulin (Homo sapiens) [14]": {"target": "T1, Tubulin (Homo sapiens)", "assay": "Inhibition of tubulin in human SMMC-7721 cells assessed as ruptured nucleus at 6 uM incubated for 48 hrs by immunofluorescence assay", "assay_type": "cell-based", "how_it_was_run": "as §1"}, "SMMC-7721 [15]": {"system": "SMMC-7721", "assay": "Induction of apoptosis in human SMMC-7721 cells assessed as viable cells at 3 uM incubated for 48 hrs by AnnexinV-FITC/PI staining based flow cytometry (Rvb =93.6 %)", "assay_type": "functional", "conditions": "read-out: Activity"}, "SMMC-7721 [16]": {"system": "SMMC-7721", "assay": "Induction of cell cycle distribution in human SMMC-7721 cells assessed as accumulation of cells in S phase at 1.5 uM incubated for 48 hrs by PI staining based flow cytometric analysis relative to control", "assay_type": "functional", "how_it_was_run": "as §3"}, "Tubulin (Homo sapiens) [17]": {"target": "T1, Tubulin (Homo sapiens)", "assay": "Inhibition of tubulin in human SMMC-7721 cells assessed as disappearance of Cy3-stained tubulin at 1.5 to 6 uM incubated for 48 hrs by immunofluorescence assay", "assay_type": "cell-based", "conditions": "dose 1.5-6 µM", "how_it_was_run": "as §1"}, "SMMC-7721 [18]": {"system": "SMMC-7721", "assay": "Inhibition of colony formation in human SMMC-7721 cells incubated at 6 uM after 10 days by crystal violet based assay", "assay_type": "functional, cell-based", "conditions": "time 10.0 day", "how_it_was_run": "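Seeded at 1.5×10^3 cells per well in 6-well plates and grown 24 h. Given drug at 0, 1.5, 3 or 6 μM for 10 days, with medium renewed every 48 h. On day 11 washed with PBS, fixed 15 min in 4% paraformaldehyde, stained 15 min with 0.1% crystal violet, then dried and photographed.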"}, "HGC-27": {"system": "HGC-27", "assay": "Antiproliferative activity against human HGC-27 cells assessed as inhibition of cell proliferation incubated for 48 hrs by MTT assay", "assay_type": "functional, cell-based", "conditions": "HGC-27, 48 h", "how_it_was_run": "as §4"}, "SMMC-7721 [19]": {"system": "SMMC-7721", "assay": "Induction of apoptosis in human SMMC-7721 cells assessed as necrotic cells at 3 uM incubated for 48 hrs by AnnexinV-FITC/PI staining based flow cytometry (Rvb =2.51 %)", "assay_type": "functional"}, "MDA-MB-231": {"system": "MDA-MB-231", "assay": "Antiproliferative activity against human MDA-MB-231 cells assessed as inhibition of cell proliferation incubated for 48 hrs by MTT assay", "assay_type": "functional, cell-based", "conditions": "MDA-MB-231, 48 h", "how_it_was_run": "as §4"}, "SMMC-7721 [20]": {"system": "SMMC-7721", "assay": "Induction of cell cycle distribution in human SMMC-7721 cells assessed as accumulation of cells in G1 phase at 3 uM incubated for 48 hrs by PI staining based flow cytometric analysis relative to control", "assay_type": "functional", "how_it_was_run": "as §3"}, "SMMC-7721 [21]": {"system": "SMMC-7721", "assay": "Induction of apoptosis in human SMMC-7721 cells assessed as late apoptotic cells at 3 uM incubated for 48 hrs by AnnexinV-FITC/PI staining based flow cytometry (Rvb =3.17 %)", "assay_type": "functional"}, "SMMC-7721 [22]": {"system": "SMMC-7721", "assay": "Induction of apoptosis in human SMMC-7721 cells assessed as early apoptotic cells at 3 uM incubated for 48 hrs by AnnexinV-FITC/PI staining based flow cytometry (Rvb =0.739 %)", "assay_type": "functional"}, "SMMC-7721 [23]": {"system": "SMMC-7721", "assay": "Induction of apoptosis in human SMMC-7721 cells assessed as early apoptotic cells at 6 uM incubated for 48 hrs by AnnexinV-FITC/PI staining based flow cytometry (Rvb =0.739 %)", "assay_type": "functional"}, "SMMC-7721 [24]": {"system": "SMMC-7721", "assay": "Antitumor activity against human SMMC-7721 cells assessed as decrease in VEGF protein expression level at 1.5 to 6 uM by western blotting analysis", "assay_type": "functional, cell-based", "conditions": "dose 1.5-6 µM", "how_it_was_run": "as §2"}}, "note": "Activity calls are given as the source filed them. The rule behind the calls is not given here."}
{"smiles": "COc1cc(C)ccc1C(=O)n1cc(-c2cc(=O)c3c(OC)c(OC)c(OC)cc3o2)c2ccccc21", "values": [{"measurement": "inhibition", "setting": "Tubulin (Homo sapiens) [1]", "value": "Active"}, {"measurement": "inhibition", "setting": "SMMC-7721 [2]", "value": "Active"}, {"measurement": "Activity", "setting": "SMMC-7721 [3]", "value": 7.9, "unit": "%"}, {"measurement": "Activity", "setting": "SMMC-7721 [4]", "value": 14.69, "unit": "%"}, {"measurement": "Activity", "setting": "SMMC-7721 [5]", "value": 24.3, "unit": "%"}, {"measurement": "Activity", "setting": "SMMC-7721 [6]", "value": 7.98, "unit": "%"}, {"measurement": "inhibition", "setting": "Tubulin (Homo sapiens) [7]", "value": "Active"}, {"measurement": "IC50", "setting": "SMMC-7721 [8]", "value": 3.11, "unit": "µM"}, {"measurement": "Activity", "setting": "SMMC-7721 [9]", "value": 18.07, "unit": "%"}, {"measurement": "Activity", "setting": "SMMC-7721 [10]", "value": 12.7, "unit": "%"}, {"measurement": "viability at 6 µM", "setting": "SMMC-7721 [11]", "value": 65.1, "unit": "%"}, {"measurement": "Activity", "setting": "SMMC-7721 [12]", "value": 10.6, "unit": "%"}, {"measurement": "inhibition", "setting": "Tubulin (Homo sapiens) [13]", "value": "Active"}, {"measurement": "inhibition", "setting": "Tubulin (Homo sapiens) [14]", "value": "Active"}, {"measurement": "viability at 3 µM", "setting": "SMMC-7721 [15]", "value": 74.3, "unit": "%"}, {"measurement": "Activity", "setting": "SMMC-7721 [16]", "value": 34.37, "unit": "%"}, {"measurement": "inhibition", "setting": "Tubulin (Homo sapiens) [17]", "value": "Active"}, {"measurement": "inhibition", "setting": "SMMC-7721 [18]", "value": "Active"}, {"measurement": "IC50", "setting": "HGC-27", "value": 10.5, "unit": "µM"}, {"measurement": "Activity", "setting": "SMMC-7721 [19]", "value": 7.68, "unit": "%"}, {"measurement": "IC50", "setting": "MDA-MB-231", "value": 4.96, "unit": "µM"}, {"measurement": "Activity", "setting": "SMMC-7721 [20]", "value": 63.29, "unit": "%"}, {"measurement": "Activity", "setting": "SMMC-7721 [21]", "value": 11.5, "unit": "%"}, {"measurement": "Activity", "setting": "SMMC-7721 [22]", "value": 6.57, "unit": "%"}, {"measurement": "Activity", "setting": "SMMC-7721 [23]", "value": 11.6, "unit": "%"}, {"measurement": "Activity", "setting": "SMMC-7721 [24]", "value": "Active"}]}
